According to ChEMBL document CHEMBL1795208 (J Med Chem, 2011):

How the values were obtained:
Type in all cases: functional, cell-based
SK-BR-3 = assay: Antiproliferative activity against human SKBR3 cells expressing HER2 after 72 hrs by MTS/PMS assay; conditions: SK-BR-3, 72 h
In short: (§1)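 Cells kept in Advanced DMEM/F12 (1:1) with non-essential amino acids, 2 mM L-glutamine, penicillin, streptomycin and 10% FBS at 37 °C, 5% CO2. Seeded at 2000/well, attached overnight. Compound added in DMSO across a concentration range (1% DMSO final) for 72 h. Viable cells read by MTS/PMS and normalized to 1% DMSO controls (100%). IC50 taken from separate triplicate experiments.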

MCF7 = assay: Antiproliferative activity against human MCF7 cells expressing estrogen receptor after 72 hrs by MTS/PMS assay; conditions: MCF7, 72 h; in short: as §1
[1] = Antiproliferative activity against human androgen-dependent LNCaP-LN3 cells after 72 hrs by MTS/PMS assay; conditions: LNCaP-LN3, 72 h; in short: as §1
[2] = Antiproliferative activity against human androgen-independent PC3MM2 cells after 72 hrs by MTS/PMS assay; conditions: PC3MM2, 72 h; in short: as §1
B16-F10 = assay: Antiproliferative activity against mouse B16F10 cells after 72 hrs by MTS/PMS assay; conditions: B16-F10, 72 h; in short: as §1
SK-MEL-28 = assay: Antiproliferative activity against human SK-MEL-28 cells after 72 hrs by MTS/PMS assay; conditions: SK-MEL-28, 72 h; in short: as §1
[3] = Antiproliferative activity against human MDA1986 cells after 72 hrs by MTS/PMS assay; conditions: MDA1986, 72 h; in short: as §1
[4] = Antiproliferative activity against human JMAR cells after 72 hrs by MTS/PMS assay; in short: as §1

Row | SMILES | IC50 (SK-BR-3) [µM] | IC50 (MCF7) [µM] | IC50 (B16-F10) [µM] | IC50 (SK-MEL-28) [µM] | IC50 [1] [µM] | IC50 [2] [µM] | IC50 [3] [µM] | IC50 [4] [µM]
1 | COc1cccc(-c2cc(C(=O)Nc3cc4ccc(OC5CCCN(C)C5)c(OC)c4oc3=O)ccc2OC)c1 (stereo not drawn) | 1.4 | 1.38 | 1.51 | 7.14 | 1.78 | 2.16 | 11.4 | 7.5
2 | COc1cccc(-c2cc(C(=O)Nc3cc4cc(OC)c(OC5CCCN(C(C)=O)C5)c(C)c4oc3=O)ccc2OC)c1 (stereo not drawn) |  |  | 23.9 | 29.4 |  |  | 36.4 | 32.8
3 | CNC(=O)Oc1c(OC)cc2cc(NC(=O)c3ccc(OC)c(-c4cccc(OC)c4)c3)c(=O)oc2c1C | 1.53 | 7.78 |  |  | 4.77 | 3.13 |  | 
4 | COc1cccc(-c2cc(C(=O)Nc3cc4ccc(OS(=O)(=O)c5ccc(C)cc5)c(C)c4oc3=O)ccc2OC)c1 | > 100 | > 100 |  |  | 0.58 | > 100 |  | 
5 | COc1cc2cc(NC(=O)c3cc4ccccc4[nH]3)c(=O)oc2c(C)c1OCCCN(C)C | 0.57 | 0.56 | 2.03 | 1.35 |  | 2.58 | 1.81 | 2.65
6 | COc1cccc(-c2cc(C(=O)Nc3cc4cc(OC)c(OC5C=CCN(C(C)=O)C5)c(C)c4oc3=O)ccc2OC)c1 (stereo not drawn) |  |  | 21.4 | 27.6 |  |  | 25.1 | 35.1
7 | COc1c(OCCCN(C)C)ccc2cc(NC(=O)c3cc4ccccc4[nH]3)c(=O)oc12 | 1.5 | 1.41 |  |  | 4.71 | 8.95 |  | 
8 | COc1cccc(-c2cc(C(=O)Nc3cc4cc(OC)c(OP(=O)(OC)OC)c(C)c4oc3=O)ccc2OC)c1 | 26.5 | 24.2 |  |  | 1.36 | 31.3 |  | 
9 | COc1cccc(-c2cc(C(=O)Nc3cc4ccc(OC(N)=O)c(OC)c4oc3=O)ccc2OC)c1 | 76.8 | 5.56 |  |  | 4.83 | > 100 |  | 
10 | Cc1c(OC2CCN(C)CC2)ccc2cc(NC(=O)c3cc4ccccc4[nH]3)c(=O)oc12 | 0.48 | 0.57 |  |  | 11.8 | 11.4 |  | 
11 | COc1cccc(-c2cc(C(=O)Nc3cc4cc(OC)c(OC5OC(C)(C)[C@H](OC)[C@@H](O)[C@H]5O)c(C)c4oc3=O)ccc2OC)c1 (stereo partly drawn) | 58.8 | > 100 |  |  | 26.6 | > 100 |  | 
12 | COc1cccc(-c2cc(C(=O)Nc3cc4ccc(OC(=O)N(C)C)c(C)c4oc3=O)ccc2OC)c1 | 39.9 | 74.4 |  |  | 5.4 | > 100 |  | 
13 | COc1cccc(-c2cc(C(=O)Nc3cc4ccc(OC5OC(C)(C)[C@H](OC)[C@@H](O)[C@H]5O)c(OC)c4oc3=O)ccc2OC)c1 (stereo partly drawn) | 13.9 | 9 |  |  | 0.11 | 1.44 |  | 
14 | COc1cccc(-c2cc(C(=O)Nc3cc4cc(OC)c(O[C@@H]5O[C@H](CO)C[C@@H](O)[C@H]5O)c(C)c4oc3=O)ccc2OC)c1 | 9.45 | 3.37 |  |  | 4.66 | 5.9 |  | 
15 | COc1cccc(-c2cc(C(=O)Nc3cc4ccc(OC(=O)N(C)C)c(OC)c4oc3=O)ccc2OC)c1 | > 100 | > 100 |  |  | 15.7 | 11.6 |  | 
16 | COc1cccc(-c2cc(C(=O)Nc3cc4cc(OC)c(O[C@@H]5OC[C@@H](O)[C@H]5O)c(C)c4oc3=O)ccc2OC)c1 | 9.45 | 3.37 |  |  | 4.72 | 9.56 |  | 
17 | COc1cccc(-c2cc(C(=O)Nc3cc4cc(OC)c(OCCN(C)C)c(C)c4oc3=O)ccc2OC)c1 | 1.42 | 1.29 |  |  | 6.28 | 4.87 |  | 
18 | COc1cccc(-c2cc(C(=O)Nc3cc4ccc(OCCCN(C)C)c(OC)c4oc3=O)ccc2OC)c1 | 0.91 | 1.53 |  |  | 8.03 | 4.08 |  | 
19 | CNCCOc1c(OC)cc2cc(NC(=O)c3ccc(OC)c(-c4cccc(OC)c4)c3)c(=O)oc2c1C | 3.15 | 6.23 |  |  | > 100 | 11.8 |  | 
20 | COc1cccc(-c2cc(C(=O)Nc3cc4ccc(OC(C)=O)c(OC)c4oc3=O)ccc2OC)c1 | 20.5 | 8.62 |  |  | 14.6 | 19.3 |  | 
21 | CNCCOc1ccc2cc(NC(=O)c3ccc(OC)c(-c4cccc(OC)c4)c3)c(=O)oc2c1OC | 3.6 | 4.32 |  |  | 15.2 | 9.12 |  | 
22 | COc1cccc(-c2cc(C(=O)Nc3cc4cc(OC)c(OCCCN(C)C)c(C)c4oc3=O)ccc2OC)c1 | 0.49 | 0.7 |  |  | 4.71 | 5.4 |  | 
23 | COc1cccc(-c2cc(C(=O)Nc3cc4cc(OC)c(OC(N)=O)c(C)c4oc3=O)ccc2OC)c1 | 6.83 | 6.29 |  |  | 3.55 | 2.62 |  | 

Further lines, with some results ahead:

Row | IC50 (SK-BR-3) [µM] | IC50 (MCF7) [µM] | IC50 (B16-F10) [µM] | IC50 (SK-MEL-28) [µM] | SMILES | IC50 [1] [µM] | IC50 [2] [µM] | IC50 [3] [µM] | IC50 [4] [µM]
24 |  |  | > 50 | 20.6 | COc1cccc(-c2cc(C(=O)Nc3cc4ccc(OC5C=CCC(C)C5)c(C)c4oc3=O)ccc2OC)c1 (stereo not drawn) |  |  | 21.8 | 24.9
25 | 6.23 | 2.56 | 37.5 | 14.9 | COc1cccc(-c2cc(C(=O)Nc3cc4ccc(O[C@@H]5OCC[C@@H](O)[C@H]5O)c(C)c4oc3=O)ccc2OC)c1 | 3.59 |  | 13.4 | 2.79
26 |  |  | > 50 | 23.8 | COc1cccc(-c2cc(C(=O)Nc3cc4ccc(OC5C=CCC(C)(C)C5)c(C)c4oc3=O)ccc2OC)c1 (stereo not drawn) |  |  | 24.4 | 6.7
27 | 1.34 | 1.51 |  |  | COc1cccc(-c2cc(C(=O)Nc3cc4ccc(OC5CCN(C)CC5)c(C)c4oc3=O)ccc2OC)c1 | 4.12 | 3.13 |  | 
28 | > 100 | > 100 | 10.4 | 19.6 | COc1cccc(-c2cc(C(=O)Nc3cc4ccc(O[C@H]5OCCC[C@H]5O)c(C)c4oc3=O)ccc2OC)c1 | 7.34 |  | 18.8 | 3.6
29 | 1.37 | > 100 |  |  | COc1cccc(-c2cc(C(=O)Nc3cc4cc(OC)c(O[C@@H]5C[C@H](O)CCO5)c(C)c4oc3=O)ccc2OC)c1 | 3.27 | 2.35 |  | 
30 | > 100 | 5.32 |  |  | COc1cccc(-c2cc(C(=O)Nc3cc4ccc(O)c(OC)c4oc3=O)ccc2OC)c1 | 6.18 | > 100 |  | 
31 | 11.8 | 14.3 |  |  | COc1cccc(-c2cc(C(=O)Nc3cc4ccc(O[C@@H]5O[C@H](CO)C[C@@H](O)[C@H]5O)c(OC)c4oc3=O)ccc2OC)c1 | 6.78 | 17.9 |  | 
32 | 8.88 | 6.93 |  |  | COc1cccc(-c2cc(C(=O)Nc3cc4ccc(O)c(C)c4oc3=O)ccc2OC)c1 | 3.21 | 5.36 |  | 
33 | > 100 | > 100 |  |  | COc1cccc(-c2cc(C(=O)Nc3cc4cc(OC)c(O[C@H]5C[C@H](O)CCO5)c(C)c4oc3=O)ccc2OC)c1 | 1.49 | 1.24 |  | 
34 | 3.02 | 1.16 |  |  | COc1cccc(-c2cc(C(=O)Nc3cc4ccc(OC(N)=O)c(C)c4oc3=O)ccc2OC)c1 | 2.61 | 6.37 |  | 
35 | 10.8 | 9.18 |  |  | COc1cccc(-c2cc(C(=O)Nc3cc4ccc(OC5CN(C(C)=O)C[C@@H](O)[C@H]5O)c(C)c4oc3=O)ccc2OC)c1 (stereo partly drawn) | 0.71 | 2.22 |  | 
36 | 12.5 | 64.5 |  |  | COc1cccc(-c2cc(C(=O)Nc3cc4cc(OC)c(O[C@H]5OCC[C@@H](O)[C@H]5O)c(C)c4oc3=O)ccc2OC)c1 | 14.9 | 25.4 |  | 
37 | 2.38 | > 100 | > 50 | 18.5 | COc1cccc(-c2cc(C(=O)Nc3cc4ccc(O[C@@H]5OCCC[C@@H](O)[C@H]5O)c(C)c4oc3=O)ccc2OC)c1 | > 100 |  | 22.9 | 7.4
38 | 7.18 | 9.5 |  |  | COc1cccc(-c2cc(C(=O)Nc3cc4cc(OC)c(O[C@@H]5OCC[C@@H](O)[C@H]5O)c(C)c4oc3=O)ccc2OC)c1 | 12.8 | 24 |  | 
39 | > 100 | > 100 | 42.7 | 18.4 | COc1cccc(-c2cc(C(=O)Nc3cc4ccc(O[C@@H]5OCC[C@H]5O)c(C)c4oc3=O)ccc2OC)c1 |  |  | 21.4 | 14.9
40 |  |  | > 50 | 18.6 | COc1cccc(-c2cc(C(=O)Nc3cc4ccc(OC5C=CCCC5)c(C)c4oc3=O)ccc2OC)c1 (stereo not drawn) |  |  | 22.4 | 7.5
41 | > 100 | > 100 |  |  | COc1cccc(-c2cc(C(=O)Nc3cc4ccc(O[C@H]5C[C@H](O)CCO5)c(C)c4oc3=O)ccc2OC)c1 | 3.11 | > 100 |  | 
42 | 1.46 | 17.5 |  |  | COc1cccc(-c2cc(C(=O)Nc3cc4ccc(O[C@@H]5OCC[C@@H](O)[C@H]5O)c(OC)c4oc3=O)ccc2OC)c1 | 2.29 | 10.7 |  | 
43 | 12.5 | 37.2 | 4.55 | 5.74 | COc1cccc(-c2cc(C(=O)Nc3cc4ccc(O[C@@H]5OC[C@@H](O)[C@H]5O)c(C)c4oc3=O)ccc2OC)c1 | 3.65 |  | 1.94 | 12.6
